Data set [1] can be described thus: Cytotoxicity in human CEM.SS T cells assessed as cell viability level at 200 nM. Type of data set: toxicity, cell-based. Particulars: time 7 day, read-out: Activity.
Data set [2] deals with T1, Aberrant vpr protein (Human immunodeficiency virus 1) (UniProt Q77YF9).
T1 sequence (whole entry): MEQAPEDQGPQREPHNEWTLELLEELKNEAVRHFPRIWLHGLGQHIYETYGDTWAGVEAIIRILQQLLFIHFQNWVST
Kind of data set: Modulation of HIV-1 Vpr-dependent enhancement of HIV-1 replication in human CEM.SS T cells assessed as effect on percentages of cell-associated HIV-1 DNA at 200 nM added starting 12 hrs before HIV-1 infection until 7 dpi. It is filed as cell-based. The note with it: time 7.0 day. In short, it runs like this: (§1)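 CEM.SS cells held in drug from ~12 h before infection to 7 dpi, infected (1×10⁵ cells) with a DNase-treated, qPCR-normalized 1:1 mix of NL4-3 reporters HIV-1.mRFP.vpr.wt and HIV-1.RFP.vpr.Q8*, combined moi 0.006–0.02. Density was reset on 3 and 5 dpi, and only cultures with <5% RFP⁺ cells at 7 dpi were kept. Share of each virus DNA at 7 dpi came from SYBR qPCR of RFP/mRFP amplicons against plasmid standards; three biological replicates.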

Data set [3] concerns the target T1, Aberrant vpr protein (Human immunodeficiency virus 1). Kind of data set: Modulation of HIV-1 Vpr-dependent enhancement of HIV-1 replication in human CEM.SS T cells assessed as effect on percentages of cell-associated HIV-1 DNA at 2 uM added starting 12 hrs before HIV-1 infection until 7 dpi. Particulars: time 7.0 day. Type of data set: cell-based. In short, it runs like this: as §1

A short description of data set [4]: Cytotoxicity in human CEM.SS T cells assessed as cell viability level at 2 uM. Particulars: time 7 day, read-out: Activity. It is filed as toxicity, cell-based.
Data set [5] in a line: Cytotoxicity in human CEM.SS T cells assessed as cell viability level at 10 uM. Particulars: time 7 day, read-out: Activity. Type of data set: toxicity, cell-based.
Data set [6] concerns the target T1, Aberrant vpr protein (Human immunodeficiency virus 1). Kind of data set: Modulation of HIV-1 Vpr-dependent enhancement of HIV-1 replication in human CEM.SS T cells assessed as effect on percentages of cell-associated HIV-1 DNA at 10 uM added starting 12 hrs before HIV-1 infection until 7 dpi. It is filed as cell-based. Particulars: time 7.0 day. In outline:
as §1

Data set [7] shares this target. Kind of data set: Modulation of HIV-1 Vpr-dependent enhancement of HIV-1 replication in human CEM.SS T cells assessed as effect on percentages of cell-associated HIV-1 DNA at 3 uM added starting 12 hrs before HIV-1 infection until 7 dpi. Type of data set: cell-based. Particulars: time 7.0 day. In short, it runs like this: as §1
Data set [8] can be described thus: Cytotoxicity in human CEM.SS T cells assessed as cell viability level at 3 uM. It is filed as toxicity, cell-based. The note with it: time 7 day, read-out: Activity.
Data set [9] in a line: Cytotoxicity in human CEM.SS T cells assessed as cell viability level at 1 uM. Particulars: time 7 day, read-out: Activity. Type of data set: toxicity, cell-based.
The target in data set [10] is T1, Aberrant vpr protein (Human immunodeficiency virus 1). Kind of data set: Modulation of HIV-1 Vpr-dependent enhancement of HIV-1 replication in human CEM.SS T cells assessed as effect on percentages of cell-associated HIV-1 DNA at 1 uM added starting 12 hrs before HIV-1 infection until 7 dpi. It is filed as cell-based. The note with it: time 7.0 day. In short, it runs like this:
as §1

Data set [11] has the same target. Kind of data set: Modulation of HIV-1 Vpr-dependent enhancement of HIV-1 replication in human CEM.SS T cells assessed as effect on percentages of cell-associated HIV-1 DNA at 1 nM added starting 12 hrs before HIV-1 infection until 7 dpi. It is filed as cell-based. Particulars: time 7.0 day. In outline:
as §1

Data set [12] in a line: Cytotoxicity in human CEM.SS T cells assessed as cell viability level at 1 nM. It is filed as toxicity, cell-based. Particulars: time 7 day, read-out: Activity.
The nature of data set [13]: Cytotoxicity in human CEM.SS T cells assessed as cell viability level at 0.67 uM. Type of data set: toxicity, cell-based. The note with it: time 7 day, read-out: Activity.
Data set [14] addresses T1, Aberrant vpr protein (Human immunodeficiency virus 1). The experiment in a line: Modulation of HIV-1 Vpr-dependent enhancement of HIV-1 replication in human CEM.SS T cells assessed as effect on percentages of cell-associated HIV-1 DNA at 0.67 uM added starting 12 hrs before HIV-1 infection until 7 dpi. Type of data set: cell-based. Particulars: time 7.0 day. In short, it runs like this: as §1

The source made the active and inactive calls. The rule behind the calls is not given here. Where only a bound is given, the exact number is not on record here.

Among the data in ChEMBL document CHEMBL5674885, “HIV-1 Vpr counteracts HLTF-mediated restriction of HIV-1 infection in T cells” (Proc Natl Acad Sci U S A, 2019) are viability and Activity values, retold here.

For `O=C(CCCCCCC(=O)Nc1ccccc1)NO` [VORINOSTAT], the viability at 168 h, 0.2 µM in data set [1] was above 80%. Also, in data set [2], the result was inactive.

Take `CC(C)N(CCCNC(=O)Nc1ccc(C(C)(C)C)cc1)C[C@H]1O[C@@H](n2cc(Br)c3c(N)ncnc32)[C@H](O)[C@@H]1O`: in data set [3], the result was inactive. In data set [4], the viability at 168 h, 2 µM is above 80%.

On to `NC(=O)C1CCCc2c1[nH]c1ccc(Cl)cc21` (centres undefined), for which the viability at 168 h, 10 µM in data set [5] was above 80%. The result in data set [6] was inactive.

In the case of `CC1=NN(c2ccc(C(=O)O)cc2)C(=O)/C1=C\c1ccc(-c2cc(C)c(C)cc2[N+](=O)[O-])o1`, the result in [7] was inactive. The viability at 168 h, 3 µM in data set [8] was above 80%.

Turning to `COc1cc2c(NC3CCN(C(C)C)CC3)nc(C3CCCCC3)nc2cc1OCCCN1CCCC1`, the viability at 168 h, 1 µM in data set [9] is above 80%. The result in [10] was inactive.

Take `CC(/C=C/C(=O)NO)=C\[C@@H](C)C(=O)c1ccc(N(C)C)cc1` [TRICHOSTATIN]: in data set [11], the outcome was inactive. For the same compound, the viability at 168 h, 0.001 µM in [12] is above 80%.

For the compound `CCCc1cc(C)[nH]c(=O)c1CNC(=O)c1cc(-c2ccnc(N3CCN(C)CC3)c2)cc2c1cnn2C(C)C`, the viability at 168 h, 0.67 µM in data set [13] was above 80%. Besides, the result in [14] was inactive.
